Assay results: ChEMBL document CHEMBL1139226, “Partial retro-inverso, retro, and inverso modifications of hydrazide linked bifunctional peptides for opioid and cholecystokinin (CCK) receptors” (J Med Chem, 2007)

Experiments:
[1] = target: T1, Gastrin/cholecystokinin type B receptor (Homo sapiens, UniProt P32239); test: Activity at human CCK2 receptor expressed in HEK293 cells assessed as level of [3H]inositol produced relative to control; type: functional, cell-based
T1 sequence (P32239 whole entry): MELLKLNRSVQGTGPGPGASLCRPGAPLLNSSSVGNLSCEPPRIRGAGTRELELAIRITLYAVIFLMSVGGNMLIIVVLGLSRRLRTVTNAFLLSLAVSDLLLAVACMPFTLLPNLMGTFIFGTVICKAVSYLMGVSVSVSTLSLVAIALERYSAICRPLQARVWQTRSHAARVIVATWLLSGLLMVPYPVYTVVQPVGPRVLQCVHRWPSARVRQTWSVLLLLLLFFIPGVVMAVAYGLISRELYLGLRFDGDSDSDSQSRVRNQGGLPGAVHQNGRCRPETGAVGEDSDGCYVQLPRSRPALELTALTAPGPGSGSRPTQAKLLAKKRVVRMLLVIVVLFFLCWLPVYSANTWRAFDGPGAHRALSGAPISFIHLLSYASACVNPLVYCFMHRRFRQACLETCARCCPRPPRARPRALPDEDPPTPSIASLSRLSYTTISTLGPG

[2] = target: T2, Delta-type opioid receptor (Homo sapiens, UniProt P41143); test: Activity at human delta opioid receptor expressed in CHO cells by [35S]GTP-gamma-S binding assay; type: functional, cell-based; settings: for Log IC50: cho
T2 sequence (P41143 whole entry): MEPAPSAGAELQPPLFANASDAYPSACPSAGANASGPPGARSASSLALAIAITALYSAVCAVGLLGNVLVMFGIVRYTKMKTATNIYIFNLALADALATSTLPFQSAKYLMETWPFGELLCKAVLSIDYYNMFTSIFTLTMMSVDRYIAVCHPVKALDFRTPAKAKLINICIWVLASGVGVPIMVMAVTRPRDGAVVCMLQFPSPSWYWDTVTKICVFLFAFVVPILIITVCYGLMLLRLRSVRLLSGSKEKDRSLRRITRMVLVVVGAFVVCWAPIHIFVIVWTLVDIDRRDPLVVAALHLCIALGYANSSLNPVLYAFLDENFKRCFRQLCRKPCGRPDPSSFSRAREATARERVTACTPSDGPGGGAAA
In short: (§1)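 Receptors expressed in CHO cells; agonist-stimulated GTP-γ-S binding reported as net total bound/basal binding × 100. Log EC50 from nonlinear regression of at least two independent experiments.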

Mu-type opioid receptor [3] = target: T3, Mu-type opioid receptor (Rattus norvegicus, UniProt P33535); test: (§2) Activity at rat mu opioid receptor expressed in CHO cells by [35S]GTPgammaS binding assay; type: functional, cell-based; in short: as §1
T3 sequence (P33535 whole entry): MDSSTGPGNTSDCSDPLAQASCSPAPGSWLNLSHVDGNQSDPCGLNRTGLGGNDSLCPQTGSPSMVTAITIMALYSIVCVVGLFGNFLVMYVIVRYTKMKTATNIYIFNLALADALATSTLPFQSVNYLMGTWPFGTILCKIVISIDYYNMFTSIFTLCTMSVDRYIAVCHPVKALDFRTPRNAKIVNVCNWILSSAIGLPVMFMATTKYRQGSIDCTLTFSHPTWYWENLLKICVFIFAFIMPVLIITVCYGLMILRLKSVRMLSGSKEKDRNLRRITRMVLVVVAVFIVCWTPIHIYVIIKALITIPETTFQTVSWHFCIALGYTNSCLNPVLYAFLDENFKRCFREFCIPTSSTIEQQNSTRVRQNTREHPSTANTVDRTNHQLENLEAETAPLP

[4] = target: T4, Cholecystokinin receptor type A (Homo sapiens, UniProt P32238); test: Displacement of [125I]CCK8-SO3 from human CCK1 receptor expressed in HEK293 cells; type: cell-based
T4 sequence (P32238 whole entry): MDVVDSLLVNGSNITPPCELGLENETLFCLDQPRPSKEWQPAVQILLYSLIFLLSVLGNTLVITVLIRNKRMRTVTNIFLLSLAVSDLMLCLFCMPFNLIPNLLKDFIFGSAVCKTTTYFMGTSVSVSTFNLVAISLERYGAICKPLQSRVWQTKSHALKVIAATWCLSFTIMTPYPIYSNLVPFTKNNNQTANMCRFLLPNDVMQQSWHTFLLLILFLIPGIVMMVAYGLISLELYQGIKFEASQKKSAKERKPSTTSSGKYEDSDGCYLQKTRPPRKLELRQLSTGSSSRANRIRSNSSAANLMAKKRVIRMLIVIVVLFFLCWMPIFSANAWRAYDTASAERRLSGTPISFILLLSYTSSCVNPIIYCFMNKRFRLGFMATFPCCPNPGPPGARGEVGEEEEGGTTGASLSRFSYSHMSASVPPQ

[5] = target: T1, Gastrin/cholecystokinin type B receptor; test: Displacement of [125I]CCK8-SO3 from human CCK2 receptor expressed in HEK293 cells; type: cell-based
[6] = target: T2, Delta-type opioid receptor; test: Displacement of [3H]DPDPE from human delta opioid receptor expressed in HN9.10 cells; type: cell-based
Mu-type opioid receptor [7] = target: T3, Mu-type opioid receptor; test: Displacement of [3H]DAMGO from rat mu opioid receptor expressed in HN9.10 cells; type: cell-based
[8] = target: Mu-type opioid receptor (Rattus norvegicus) (UniProt P33535); test: as §2; type: functional, cell-based; in short: as §1
Chain of Mu-type opioid receptor (Rattus norvegicus) (P33535 whole entry): as the sequence (P33535 whole entry) above

[9] = target: Delta-type opioid receptor (Mus musculus, UniProt P32300); test: Activity at delta opioid receptor in ICR mouse by MVD assay; type: functional, tissue-based
Chain of Delta-type opioid receptor (Mus musculus, UniProt P32300) (P32300 whole entry): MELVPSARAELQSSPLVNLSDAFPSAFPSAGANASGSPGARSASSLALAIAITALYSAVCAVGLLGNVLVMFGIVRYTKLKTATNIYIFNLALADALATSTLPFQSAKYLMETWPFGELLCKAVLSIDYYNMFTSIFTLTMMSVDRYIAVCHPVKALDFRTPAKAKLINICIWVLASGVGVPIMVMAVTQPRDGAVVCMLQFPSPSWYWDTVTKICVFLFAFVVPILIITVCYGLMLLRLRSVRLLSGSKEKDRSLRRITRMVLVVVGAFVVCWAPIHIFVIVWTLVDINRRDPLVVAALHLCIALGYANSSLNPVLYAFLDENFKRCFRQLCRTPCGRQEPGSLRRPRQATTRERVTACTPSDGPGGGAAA
In short: (§3)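 Electrically stimulated isolated tissue; value is concentration giving 50% inhibition of muscle contraction.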

Mu-type opioid receptor [10] = target: Mu-type opioid receptor (Cavia porcellus, UniProt P97266); test: Activity at mu opioid receptor assessed as contraction of electrically-stimulated Hartley guinea pig ileum; type: functional, tissue-based; in short: as §3
Chain of Mu-type opioid receptor (Cavia porcellus, UniProt P97266) (P97266 whole entry): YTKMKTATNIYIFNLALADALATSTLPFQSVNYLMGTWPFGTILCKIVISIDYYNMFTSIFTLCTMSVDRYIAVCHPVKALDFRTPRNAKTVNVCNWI

CCCC[C@H](NC(=O)[C@@H](Cc1c[nH]c2ccccc12)NC(=O)OC(C)(C)C)C(=O)N[C@@H](CC(=O)O)C(=O)N[C@@H](Cc1ccccc1)C(=O)NNC(=O)[C@H](Cc1ccccc1)NC(=O)CNC(=O)[C@@H](C)NC(=O)[C@@H](N)Cc1ccc(O)cc1 was tested, and the EC50 [1] was 16 nM, the “Log IC50” value [1] was -7.8 and the “Log IC50” value [2] was -7.13. The “Log IC50” value (Mu-type opioid receptor [3]; cho) was -6.69.
For CCCC[C@@H](NC(=O)[C@@H](CC(=O)O)NC(=O)[C@@H](Cc1ccccc1)NC(=O)OC(C)(C)C)C(=O)N[C@@H](Cc1cc2ccccc2[nH]1)C(=O)NNC(=O)[C@H](Cc1ccccc1)NC(=O)CNC(=O)[C@@H](C)NC(=O)[C@@H](N)Cc1ccc(O)cc1, the IC50 [4] was 132 nM, the Ki [4] was 130 nM and the IC50 [5] was 1100 nM. The Ki [5] was 1100 nM, the IC50 [6] was 9.12 nM and the Ki [6] was 3.9 nM. For the same molecule, the IC50 (Mu-type opioid receptor [7]) was 132 nM, the Ki (Mu-type opioid receptor [7]) was 56 nM and the EC50 [2] was 13 nM. It also gave an Emax [2] of 99%, an IC50 [2] of 12.3 nM and an Emax [8] of 71%. It also gave a log EC50 (Mu-type opioid receptor [3]) of -6.76, an IC50 [9] of 18 nM and an IC50 (Mu-type opioid receptor [10]) of 530 nM.
CCCC[C@H](NC(=O)[C@H](N)Cc1c[nH]c2ccccc12)C(=O)N[C@@H](CC(=O)O)C(=O)N[C@@H](Cc1ccccc1)C(=O)NNC(=O)[C@H](Cc1ccccc1)NC(=O)CNC(=O)[C@@H](C)NC(=O)[C@@H](N)Cc1ccc(O)cc1 was tested, and the EC50 [1] was 4.6 nM, the “Log IC50” value [1] was -8.34 and the Ki (Mu-type opioid receptor [7]) was 0.5 nM. The “Log IC50” value [2] was -8.02, the EC50 (Mu-type opioid receptor [3]; cho) was 96 nM and the “Log IC50” value (Mu-type opioid receptor [3]; cho) was -8.02.
In the case of CCCC[C@H](NC(=O)[C@@H](Cc1cc2ccccc2[nH]1)NC(=O)OC(C)(C)C)C(=O)N[C@@H](CC(=O)O)C(=O)N[C@@H](Cc1ccccc1)C(=O)NNC(=O)[C@H](Cc1ccccc1)NC(=O)CNC(=O)[C@@H](C)NC(=O)[C@@H](N)Cc1ccc(O)cc1, the Emax [2] is reported as 100% and the Emax [8] is reported as 170%.
CCCC[C@H](NC(=O)[C@H](N)Cc1cc2ccccc2[nH]1)C(=O)N[C@@H](CC(=O)O)C(=O)N[C@@H](Cc1ccccc1)C(=O)NNC(=O)[C@H](Cc1ccccc1)NC(=O)CNC(=O)[C@@H](C)NC(=O)[C@@H](N)Cc1ccc(O)cc1 showed an Emax [2] of 64% and an Emax [8] of 82%.
CCCC[C@@H](NC(=O)[C@H](Cc1cc2ccccc2[nH]1)NC(=O)OC(C)(C)C)C(=O)N[C@H](CC(=O)O)C(=O)N[C@H](Cc1ccccc1)C(=O)NNC(=O)[C@H](Cc1ccccc1)NC(=O)CNC(=O)[C@@H](C)NC(=O)[C@@H](N)Cc1ccc(O)cc1 was tested, and the Ki [4] was 8300 nM, the Ki [5] was over 10000 nM and the IC50 [6] was 16.2 nM. The Ki [6] was 6.9 nM, the IC50 (Mu-type opioid receptor [7]) was 79.4 nM and the Ki (Mu-type opioid receptor [7]) was 34 nM. For the same molecule, the EC50 [2] was 8.4 nM, the Emax [2] was 93% and the IC50 [2] was 8.32 nM. The Emax [8] was 106%, the EC50 (Mu-type opioid receptor [3]) was 1.3 nM and the log EC50 (Mu-type opioid receptor [3]) was -8.9. It also gave an IC50 [9] of 31 nM and an IC50 (Mu-type opioid receptor [10]) of 210 nM.
